High-throughput results deposited in PubChem BioAssay by The Scripps Research Institute Molecular Screening Center.
S1P1 ag-PAM: agonists and agonism potentiators of human S1P1 receptor | actives 0.57% (n = 56,000) | S1P1 CRE-bla cells, forskolin, beta-lactamase FRET, potentiator mode; S1P1 agonist co-added at EC20, 2 nM; 100% = saturating reference agonist, 0% = basal | AID 449 | P21453 | activation, % at 9.5 µM;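 active = activation above a cutoff set at the mean activation of all tested compounds plus 3 SD, cut at about 54% in these data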;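 note: forskolin at 4 µM as EC80 and the EC20 agonist is SEW2871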
S1P3 agonist: agonists of human S1P3 receptor; Q99500; S1P3 NFAT-BLA reporter cells, agonism, FRET ratio; relative to 1 µM S1P, basal subtracted; activation, % at 4.5 µM; actives 0.1% (n = 60,000); AID 373;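 active = activation above the screen-wide mean plus 3 SD, cut at about 4.5% in these data, passing the limit was not always enough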
Target sequence (Q99500 whole entry, looked up): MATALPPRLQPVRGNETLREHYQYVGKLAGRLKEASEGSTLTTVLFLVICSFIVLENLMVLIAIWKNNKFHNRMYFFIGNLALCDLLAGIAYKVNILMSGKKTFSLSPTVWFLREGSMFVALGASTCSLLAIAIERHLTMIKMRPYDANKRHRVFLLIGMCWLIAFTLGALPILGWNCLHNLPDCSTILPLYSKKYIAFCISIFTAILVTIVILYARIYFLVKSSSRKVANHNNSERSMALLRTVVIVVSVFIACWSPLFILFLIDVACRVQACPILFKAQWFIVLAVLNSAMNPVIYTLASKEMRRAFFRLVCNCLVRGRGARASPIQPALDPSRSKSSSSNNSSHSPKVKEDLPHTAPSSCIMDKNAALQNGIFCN
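Measure – % activation relative to 1 µM S1P (100%), per plate · System – stable CHO line with human S1P3, Gα16, NFAT-BLA reporter · Timing – cells plated overnight, compound 4 h 37 °C, substrate 2 h RT · Technique – fluorescent BLA substrate, ex 405 nm, em 460/535 nm ratio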
5HT1a ag: 5-HT1a (human) receptor agonism. P08908. CHO 5-HT1a Ga15 NFAT-bla reporter, FRET ratio; 0% basal, 100% maximal reference agonist. activation, % at 10 µM. actives 0.56% (n = 65,000);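 active = activation above the screen-wide mean activation plus 3 SD, cut at about 19% in these data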
HTR1E agonist: agonists of human 5-HT1E serotonin receptor. P28566. CHO 5-HT1E Ga15 NFAT-bla reporter, FRET; 0% DMSO wells, 100% control agonist wells. activation, % at 6 µM. actives 0.69% (n = 65,000). AID 574;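 active = activation above a set limit, the screen-wide mean activation plus 3 SD, cut at about 8.5% in these data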
HTR1E antagonist: antagonists of human 5-HT1E serotonin receptor; actives 0.99% (n = 65,000); CHO 5-HT1E Ga15 NFAT-bla reporter, FRET, antagonist; inhibition, % at 6 µM;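 active = inhibition above a set limit, the mean inhibition across every tested compound plus 3 SD, cut at about 29% in these data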;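 note: signal is the 460 over 535 nm emission ratio of beta-lactamase substrate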
5-HT1A blocker: antagonists of human 5-HT1a serotonin receptor; P08908; inhibition, % at 10 µM; CHO 5-HT1a Ga15 NFAT-bla reporter, antagonist mode; AID 612; actives 0.68% (n = 62,000);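 active = inhibition above the mean of all tested compounds plus 3 SD, cut at about 43% in these data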;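 note: receptor stimulated by 5-CT agonist at 100 nM near EC80; beta-lactamase reporter measured by ratiometric fluorescence of a cleavable substrate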
Of the large screens only hits and unclear results are named; the others gave an inactive call. In the library only some 3% were active in any assay of this set; here they are far more common.

Cc1cccc(-n2cnc3cc(C(=O)N4CCCCC4)ccc32)c1	5HT1a ag 45 (no result: S1P1 ag-PAM, S1P3 agonist)
Cc1cccc(-n2ncc3c(N4CCN(c5nc(C)cc(C)n5)CC4)ncnc32)c1	none
CSc1ccccc1NS(=O)(=O)c1ccc2c(c1)OCCO2	none
Cc1csc(SCCn2c(N3CCN(c4ccccc4)CC3)nc3c2c(=O)[nH]c(=O)n3C)n1	none
COc1ccc(-c2cn3c(C)c(C(=O)N4CCN(c5ccc(OC)cc5)CC4)sc3n2)cc1	none
CCOC(=O)Cn1c(C)nc2ccccc21	none (no result: S1P1 ag-PAM)
CCOc1nc(C)ccc1-c1noc(-c2ccncc2)n1	S1P1 ag-PAM 56.1
CCCCn1c(SCC2CCCCO2)nc2cc(S(N)(=O)=O)ccc21 (stereo unspecified)	none
CCOC(=O)CSc1nnc(-c2nnc(SCC(=O)OCC)n2CC)n1CC	none
c1ccc2c(c1)[nH]c1nc(SCCN3CCOCC3)nnc12	none (no result: S1P1 ag-PAM)
O=C(Nc1cccc(Cl)c1)N1CCN(c2ncccn2)CC1	none
O=C(Cn1c(C(=O)N2CCc3ccccc3C2)cc2sccc21)c1ccccc1	5-HT1A blocker 43.5
O=C(Nc1cccc(NS(=O)(=O)c2ccc(S(=O)(=O)NC3CC3)cc2)c1)c1ccccn1	none
CN1CC(=O)NC1=NC(=O)c1ccc(Cl)c(S(=O)(=O)N2CCCCCC2)c1	none
CN(C)c1oc(-c2ccc(OCc3ccccc3)cc2)nc1C#N	S1P1 ag-PAM 72
O=C(CCN1C(=O)c2ccccc2S1(=O)=O)Nc1nc2c(s1)CCCC2	none
OCCN1CCN(Cc2cccc(Oc3ccc(Cl)cc3)c2)CC1	HTR1E agonist 10
Cc1ccc(S(=O)(=O)N(CC(=O)NCc2ccco2)Cc2ccccc2F)cc1	none
COc1ccc(CN2C(=O)NC3(CCCCCC3)C2=O)cc1F	none
COCCOC(=O)c1[nH]c2c(c1C)C(=O)CC(c1cc(OC)ccc1OC)C2 (stereo unspecified)	none
CCN(CC)c1nc(Nc2ccccc2)nc(Oc2ccc(=O)[nH]n2)n1	none
CCCN(CCC)C(=O)c1c(C)[nH]c(C(=O)OCC)c1C	none
Cc1cc(N2CCN(C(=O)c3ccco3)CC2)n2nc(C)nc2n1	none
CCOC(=O)C1CCCN(C(=O)c2ccc3c(c2)NC(=O)C(N2CCOCC2)S3)C1 (stereo unspecified)	none
COc1ccc(C2=CC(c3ccc(Cl)cc3)n3cnnc3N2)cc1OC (stereo unspecified)	HTR1E antagonist 34.5 (no result: S1P1 ag-PAM, S1P3 agonist)
CCCCCC(=O)N1CC2(CC)CN(C(=O)CCCCC)CC(CC)(C1)C2=O	none (no result: 5-HT1A blocker)
Cc1cc(C)nc(SCc2nnc(SCC(=O)Nc3ccccc3C)n2Cc2ccco2)n1	none
Cc1cc2c(cc(C(=O)OCC(=O)NCc3cccs3)n2C(C)C)o1	HTR1E antagonist 38.0
CCc1ccccc1OCCCCN1CCCC1	HTR1E agonist 12 (no result: S1P1 ag-PAM)
O=C(CN1CCN(c2nc(-c3ccccc3)cs2)CC1)Nc1ccc2c(c1)OCO2	none
Nc1nc(C2CCCN2S(=O)(=O)c2ccc(Cl)cc2)cs1 (stereo unspecified)	none
O=C(c1ccccc1)c1ccc(OCC(O)CN2CCCCC2)cc1 (stereo unspecified)	none (no result: S1P1 ag-PAM)
OC(COc1ccccc1Cl)CN1CCN(CC(O)COc2ccccc2Cl)CC1 (stereo unspecified)	5-HT1A blocker 58.2
CSc1cccc(NC(=O)COc2ccccc2)c1	none (no result: S1P1 ag-PAM)
Cc1ccc(C(=O)c2coc3ccc(O)c(CN4CCN(C)CC4)c23)cc1	none
COc1cc(C2Nc3ccc4ncccc4c3C3=C2C(=O)CCC3)ccc1O (stereo unspecified)	none
CCOc1ccccc1C(=O)N1CCN(c2cccc(Cl)c2)CC1	HTR1E antagonist 69.8, 5-HT1A blocker 69.7
CSc1cccc(NC(=O)Nc2ccccc2)c1	HTR1E agonist 10.1
CCC(Oc1ccccc1)C(=O)N1CCC(C(N)=O)CC1 (stereo unspecified)	5HT1a ag 20.1 (no result: S1P1 ag-PAM)
CCOC(=O)c1cnc2nc[nH]n2c1=O	none
CSc1ncccc1C(=O)OCc1ccccc1F	5HT1a ag 73
COc1ccc(C(=O)C(CN2CCOCC2)c2ccccc2)cc1F (stereo unspecified)	HTR1E antagonist 39, 5-HT1A blocker 76
Cc1nc2sc(C(c3cccs3)N3CCC(C(N)=O)CC3)c(O)n2n1 (stereo unspecified)	none
O=C(Cn1ncc2c1-c1ccccc1OC2)N1CCN(Cc2ccc3c(c2)OCO3)CC1	none
CCc1nc(C)c(C#N)c2cc(OC)c(OC)cc12	HTR1E antagonist 43.7
Cc1cccc(NC(=O)C2CCCN(C(=O)Nc3ccccc3)C2)c1C (stereo unspecified)	HTR1E agonist 87.7
O=C(NCc1ccccc1)C1CCCN(C(=O)Nc2ccccc2)C1 (stereo unspecified)	none
CCSc1nc2cc(C(=O)OC)ccc2c(=O)n1CC	none (no result: S1P1 ag-PAM)
COc1ccc(C(=O)N2CCN(c3cccc(Cl)c3)CC2)c(OC)c1	none (no result: S1P1 ag-PAM)
CCn1cc(C(=O)NCC(=O)OC)c2cc(OC)c(OC)cc2c1=O	none (no result: S1P1 ag-PAM, S1P3 agonist)
CCOC(=O)N1CCN(CC(O)COc2c(OC)cccc2OC)CC1 (stereo unspecified)	5HT1a ag 168.5
O=C(CSc1nnc(-c2cccs2)n1CC1CCCO1)c1cc2ccccc2o1 (stereo unspecified)	none
CC(=O)NCCOc1nc(N(C)C)nc(N2CCOCC2)n1	5HT1a ag 25.8
CCNc1ccc2c(Cl)cc(=O)oc2c1	none
CC1(C)OC(=O)C(=CNC(Cc2c[nH]c3ccccc23)C(=O)O)C(=O)O1 (stereo unspecified)	none
CCOC(=O)N1CCN(C2=Nc3cccc4cccc2c34)CC1	5HT1a ag 70.7
COc1ccc(-n2nnnc2S(=O)(=O)CC(=O)N2CCCCC2)cc1	HTR1E antagonist 69, 5-HT1A blocker 92
O=C1CCCC(O)=C1C=Nc1ccc(O)cc1	5-HT1A blocker 43.4
COc1ccc(NC(=O)CSc2nccn2-c2ccccc2)c(OC)c1	HTR1E agonist 22
C[N+]1=C2CCCCCN2C(O)(c2ccccc2)C1 (stereo unspecified)	5HT1a ag 20, HTR1E agonist 51
CC1CCN(S(=O)(=O)c2ccc(S(=O)(=O)NCC3COCCO3)cc2)CC1 (stereo unspecified)	HTR1E agonist 26
COC(=O)c1ccc2c(=O)n(C3CCCCC3)c(SCC#N)nc2c1	S1P1 ag-PAM 87.2
COc1cccc(N2CCN(c3ncnc4c3[nH]c3ccccc34)CC2C)c1 (stereo unspecified)	HTR1E antagonist 91 (no result: 5-HT1A blocker)
O=C1CC(Sc2nnnn2C2CCCCC2)C(=O)N1c1ccccc1 (stereo unspecified)	5-HT1A blocker 44
